In ChEMBL document CHEMBL3232844, “Synthesis and structure activity relationships of schweinfurthin indoles” (2014):

Key:
Type in all cases: functional
[1] = Cytotoxicity against human HCT15 cells
How it was run: (§1)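 Tested in a 60-cell-line human tumor panel screen; the read-out is growth inhibition, reported as GI50 for each cell line.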

SK-OV-3 = assay: Cytotoxicity against human SKOV3 cells; how it was run: as §1
HL-60(TB) = assay: Cytotoxicity against human HL-60(TB) cells
How it was run: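 Tested within the NCI 60-cell-line screen, with GI50 as the read-out. Values are the average of two independent experiments. The lowest concentration tested was 10 nM.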

HOP-62 = assay: Cytotoxicity against human HOP62 cells; how it was run: as §1
[2] = Cytotoxicity against human NCI-ADR-RES cells; how it was run: as §1
SNB-75 = assay: Cytotoxicity against human SNB75 cells
How it was run: (§2)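 Cell line run as part of the 60-cell-line screening panel; growth inhibition was reported as a GI50 for each line.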

786-0 = assay: Cytotoxicity against human 786-0 cells; how it was run: as §1
DU-145 = assay: Cytotoxicity against human DU145 cells; how it was run: as §1
HCT-116 = assay: Cytotoxicity against human HCT116 cells; how it was run: as §1
HCC 2998 = assay: Cytotoxicity against human HCC2998 cells; how it was run: as §1
NCI-H460 = assay: Cytotoxicity against human NCI-H460 cells; how it was run: as §1
MOLT-4 = assay: Cytotoxicity against human MOLT4 cells; how it was run: as §1
SNB-19 = assay: Cytotoxicity against human SNB19 cells; how it was run: as §1
SN12C = assay: Cytotoxicity against human SN12C cells; how it was run: as §1
SF-268 = assay: Cytotoxicity against human SF268 cells; how it was run: as §1
SF-295 = assay: Cytotoxicity against human SF295 cells; how it was run: as §1
[3] = Cytotoxicity against human UACC257 cells; how it was run: as §2
SR = assay: Cytotoxicity against human SR cells; how it was run: as §2
A498 = assay: Cytotoxicity against human A498 cells; how it was run: as §1
CCRF-CEM = assay: Cytotoxicity against human CCRF-CEM cells
[4] = Cytotoxicity against human UACC62 cells; how it was run: as §2
U-251 = assay: Cytotoxicity against human U251 cells; how it was run: as §2
[5] = Cytotoxicity against human OVCAR5 cells; how it was run: as §1
[6] = Cytotoxicity against human OVCAR4 cells; how it was run: as §1
TK-10 = assay: Cytotoxicity against human TK10 cells; how it was run: as §2
IGROV-1 = assay: Cytotoxicity against human IGROV1 cells; how it was run: as §1
NCI-H322M = assay: Cytotoxicity against human NCI-H322M cells; how it was run: as §1
PC-3 = assay: Cytotoxicity against human PC3 cells; how it was run: as §1
SF-539 = assay: Cytotoxicity against human SF539 cells; how it was run: as §1
LOX IMVI = assay: Cytotoxicity against human LOXIMVI cells; how it was run: as §1
CAKI-1 = assay: Cytotoxicity against human Caki1 cells; how it was run: as §1
A549 = assay: Cytotoxicity against human A549 cells; how it was run: as §1
SK-MEL-5 = assay: Cytotoxicity against human SK-MEL-5 cells; how it was run: as §1
MDA-MB-231 = assay: Cytotoxicity against human MDA-MB-231 cells; how it was run: as §1
ACHN = assay: Cytotoxicity against human ACHN cells; how it was run: as §1
MDA-MB-435 = assay: Cytotoxicity against human MDA-MB-435 cells; how it was run: as §1
T47D = assay: Cytotoxicity against human T47D cells; how it was run: as §2
MCF7 = assay: Cytotoxicity against human MCF7 cells; how it was run: as §1
HT-29 = assay: Cytotoxicity against human HT-29 cells; how it was run: as §1
BT-549 = assay: Cytotoxicity against human BT549 cells; how it was run: as §1
SK-MEL-2 = assay: Cytotoxicity against human SK-MEL-2 cells; how it was run: as §1
COLO 205 = assay: Cytotoxicity against human COLO205 cells; how it was run: as §1
KM12 = assay: Cytotoxicity against human KM12 cells; how it was run: as §1
[7] = read-out: pLC50 (the source's name) (converted)

COc1cc(/C=C/c2cc(O)c3cc(CC=C(C)C)[nH]c3c2)cc2c1O[C@]1(C)CC[C@@H](O)C(C)(C)[C@H]1C2
GI50 ([1]; HCT-15): 1.45 µM | CC50 ([1]; HCT-15, read-out: pLC50 (the source's name) (converted)): > 100 µM | TGI ([1]; HCT-15, read-out: pTGI (converted)): 17.4 µM | GI50 (SK-OV-3): 3.39 µM | LC50 (SK-OV-3): > 100 µM | TGI (SK-OV-3; read-out: pTGI (converted)): > 100 µM | GI50 (HL-60(TB)): 18.6 µM | CC50 (HL-60(TB); [7]): > 100 µM | TGI (HL-60(TB); read-out: pTGI (converted)): > 100 µM | GI50 (HOP-62): 0.832 µM | CC50 (HOP-62; [7]): > 100 µM | TGI (HOP-62; read-out: pTGI (converted)): 46.8 µM | GI50 [2]: 64.6 µM | CC50 [2, 7]: > 100 µM | TGI ([2]; read-out: pTGI (converted)): > 100 µM | GI50 (SNB-75): 0.49 µM | CC50 (SNB-75; [7]): > 100 µM | TGI (SNB-75; read-out: pTGI (converted)): > 100 µM | GI50 (786-0): 0.363 µM | LC50 (concentration killing 50% of cells) (786-0): > 100 µM | TGI (786-0; read-out: pTGI (converted)): 11 µM | GI50 (DU-145): 8.13 µM | LC50 (50% lethal concentration) (DU-145): > 100 µM | TGI (DU-145; read-out: pTGI (converted)): > 100 µM | GI50 (HCT-116): 2.34 µM | CC50 (HCT-116; [7]): > 100 µM | TGI (HCT-116; read-out: pTGI (converted)): > 100 µM | GI50 (HCC 2998): 9.55 µM | CC50 (HCC 2998; [7]): > 100 µM | TGI (HCC 2998; read-out: pTGI (converted)): > 100 µM | GI50 (NCI-H460): 3.31 µM | CC50 (NCI-H460; [7]): > 100 µM | TGI (NCI-H460; read-out: pTGI (converted)): > 100 µM | GI50 (MOLT-4): 0.813 µM | CC50 (MOLT-4; [7]): > 100 µM | TGI (MOLT-4; read-out: pTGI (converted)): > 100 µM | GI50 (SNB-19): 2.63 µM | CC50 (SNB-19; [7]): > 100 µM | TGI (SNB-19; read-out: pTGI (converted)): > 100 µM | GI50 (SN12C): 58.9 µM | LC50 (SN12C): > 100 µM | TGI (SN12C; read-out: pTGI (converted)): > 100 µM | GI50 (SF-268): 4.27 µM | CC50 (SF-268; [7]): > 100 µM | TGI (SF-268; read-out: pTGI (converted)): > 100 µM | GI50 (SF-295; read-out: GI50): 0.29 µM | GI50 (SF-295; read-out: pGI50 (converted)): 0.288 µM | CC50 (SF-295; [7]): 51.3 µM | TGI (SF-295; read-out: pTGI (converted)): 1.51 µM | GI50 ([3]; UACC-257): 12 µM | CC50 ([3]; UACC-257, read-out: pLC50 (the source's name) (converted)): > 100 µM | TGI ([3]; UACC-257, read-out: pTGI (converted)): 81.3 µM | GI50 (SR): 0.759 µM | CC50 (SR; [7]): > 100 µM | TGI (SR; read-out: pTGI (converted)): > 100 µM | GI50 (A498): 1.02 µM | CC50 (A498; [7]): > 100 µM | TGI (A498; read-out: pTGI (converted)): 22.9 µM | GI50 (CCRF-CEM): 0.741 µM | CC50 (CCRF-CEM; [7]): > 100 µM | TGI (CCRF-CEM; read-out: pTGI (converted)): > 100 µM | GI50 ([4]; UACC-62): 0.955 µM | CC50 ([4]; UACC-62, read-out: pLC50 (the source's name) (converted)): > 100 µM | TGI ([4]; UACC-62, read-out: pTGI (converted)): 7.59 µM | GI50 (U-251): 0.603 µM | CC50 (U-251; [7]): > 100 µM | TGI (U-251; read-out: pTGI (converted)): > 100 µM | GI50 ([5]; OVCAR-5): 25.7 µM | CC50 ([5]; OVCAR-5, read-out: pLC50 (the source's name) (converted)): > 100 µM | TGI ([5]; OVCAR-5, read-out: pTGI (converted)): > 100 µM | GI50 ([6]; OVCAR-4): 28.8 µM | CC50 ([6]; OVCAR-4, read-out: pLC50 (the source's name) (converted)): > 100 µM | TGI ([6]; OVCAR-4, read-out: pTGI (converted)): > 100 µM | GI50 (TK-10): 19.1 µM | LC50 (TK-10): > 100 µM | TGI (TK-10; read-out: pTGI (converted)): > 100 µM | GI50 (IGROV-1): 5.01 µM | CC50 (IGROV-1; [7]): > 100 µM | TGI (IGROV-1; read-out: pTGI (converted)): > 100 µM | GI50 (NCI-H322M): 32.4 µM | CC50 (NCI-H322M; [7]): > 100 µM | TGI (NCI-H322M; read-out: pTGI (converted)): > 100 µM | GI50 (PC-3): 1.02 µM | LC50 (PC-3): > 100 µM | TGI (PC-3; read-out: pTGI (converted)): > 100 µM | GI50 (SF-539): 0.324 µM | CC50 (SF-539; [7]): 83.2 µM | TGI (SF-539; read-out: pTGI (converted)): 2.75 µM | GI50 (LOX IMVI): 2.82 µM | CC50 (LOX IMVI; [7]): > 100 µM | TGI (LOX IMVI; read-out: pTGI (converted)): 75.9 µM | GI50 (CAKI-1): 4.07 µM | LC50 (CAKI-1): > 100 µM | TGI (CAKI-1; read-out: pTGI (converted)): 93.3 µM | GI50 (A549): 6.31 µM | CC50 (A549; [7]): > 100 µM | TGI (A549; read-out: pTGI (converted)): > 100 µM | GI50 (SK-MEL-5): 1.41 µM | CC50 (SK-MEL-5; [7]): 7.24 µM | TGI (SK-MEL-5; read-out: pTGI (converted)): 3.16 µM | GI50 (MDA-MB-231): 2.69 µM | LC50 (MDA-MB-231): > 100 µM | TGI (MDA-MB-231; read-out: pTGI (converted)): 63.1 µM | GI50 (ACHN): 7.08 µM | LC50 (concentration killing 50% of cells) (ACHN): > 100 µM | TGI (ACHN; read-out: pTGI (converted)): > 100 µM | GI50 (MDA-MB-435): 3.8 µM | CC50 (MDA-MB-435; [7]): > 100 µM | TGI (MDA-MB-435; read-out: pTGI (converted)): > 100 µM | GI50 (T47D): 29.5 µM | CC50 (T47D; [7]): > 100 µM | TGI (T47D; read-out: pTGI (converted)): > 100 µM | GI50 (MCF7): 2.45 µM | LC50 (MCF7): > 100 µM | TGI (MCF7; read-out: pTGI (converted)): 50.1 µM | GI50 (HT-29): 2.63 µM | CC50 (HT-29; [7]): 79.4 µM | TGI (HT-29; read-out: pTGI (converted)): 18.6 µM | GI50 (BT-549): 3.72 µM | CC50 (BT-549; [7]): > 100 µM | TGI (BT-549; read-out: pTGI (converted)): 50.1 µM | GI50 (SK-MEL-2): 1.95 µM | CC50 (SK-MEL-2; [7]): > 100 µM | TGI (SK-MEL-2; read-out: pTGI (converted)): > 100 µM | GI50 (COLO 205): 2.75 µM | CC50 (COLO 205; [7]): 22.4 µM | TGI (COLO 205; read-out: pTGI (converted)): 8.32 µM | GI50 (KM12): 2.04 µM | CC50 (KM12; [7]): 74.1 µM | TGI (KM12; read-out: pTGI (converted)): 10.5 µM
